pIC50, pKi: −log10 of the molar value. Active and inactive are the calls of the source. The rule behind the calls is not given here.
Legend:
[1] = target: 5-hydroxytryptamine receptor 2A (Homo sapiens, UniProt P28223); assay: biochemical; type: cell-based, HEK293
[2] = target: T1, 5-hydroxytryptamine receptor 1A (Homo sapiens) (UniProt P08908); assay: Binding affinity to 5HT1A receptor (unknown origin)
T1 sequence (whole entry): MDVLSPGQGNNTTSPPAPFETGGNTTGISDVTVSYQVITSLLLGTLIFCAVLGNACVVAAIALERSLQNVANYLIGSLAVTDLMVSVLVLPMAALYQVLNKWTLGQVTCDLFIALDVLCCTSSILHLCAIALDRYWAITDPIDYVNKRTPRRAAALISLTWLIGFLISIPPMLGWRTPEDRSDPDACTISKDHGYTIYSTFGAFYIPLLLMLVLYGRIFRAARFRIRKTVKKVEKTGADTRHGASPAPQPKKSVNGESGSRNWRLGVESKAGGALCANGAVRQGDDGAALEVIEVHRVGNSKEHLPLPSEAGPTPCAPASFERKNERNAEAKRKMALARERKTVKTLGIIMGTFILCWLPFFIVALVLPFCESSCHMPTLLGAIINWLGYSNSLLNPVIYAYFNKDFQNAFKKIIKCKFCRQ

[3] = target: Sodium-dependent dopamine transporter (Homo sapiens, UniProt Q01959); assay: Displacement of [125I]RTI-55 from human DAT expressed in HEK293 cell membranes
Chain of Sodium-dependent dopamine transporter (Q01959 whole entry): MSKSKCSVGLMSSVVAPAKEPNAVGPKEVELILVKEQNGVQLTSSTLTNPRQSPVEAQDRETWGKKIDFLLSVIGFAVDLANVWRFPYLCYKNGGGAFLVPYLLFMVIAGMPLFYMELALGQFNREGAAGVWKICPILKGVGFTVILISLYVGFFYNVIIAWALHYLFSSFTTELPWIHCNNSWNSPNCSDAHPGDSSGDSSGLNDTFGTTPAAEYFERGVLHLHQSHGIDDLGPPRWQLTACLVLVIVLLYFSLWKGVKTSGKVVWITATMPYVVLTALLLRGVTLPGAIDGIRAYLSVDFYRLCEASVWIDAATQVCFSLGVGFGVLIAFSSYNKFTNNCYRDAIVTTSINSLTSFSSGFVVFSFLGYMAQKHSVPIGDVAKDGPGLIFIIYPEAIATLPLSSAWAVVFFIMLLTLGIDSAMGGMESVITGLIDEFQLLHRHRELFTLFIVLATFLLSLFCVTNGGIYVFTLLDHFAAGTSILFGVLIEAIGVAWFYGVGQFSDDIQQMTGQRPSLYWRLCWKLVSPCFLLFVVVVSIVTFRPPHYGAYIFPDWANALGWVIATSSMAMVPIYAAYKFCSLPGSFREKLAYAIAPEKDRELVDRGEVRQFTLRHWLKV
Method in brief: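 Total particulate membranes from HEK-293 cells stably expressing hDAT, with [125I]RTI-55 at 40−60 pM. Nonspecific binding defined with 5 μM mazindol.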

[4] = target: T2, Synaptic vesicular amine transporter (Homo sapiens, UniProt Q05940); assay: Displacement of [3H](+)-syn-Ethyl 1-(2-(2,4-Dioxo-1,2-dihydroquinazolin-3(4H)-yl)ethyl)-4-(4-fluorophenyl)piperidine-3-carboxylate from human VMAT2 expressed in HEK293 cell membranes incubated for 60 mins by scintillation counting method
T2 sequence (Q05940 whole entry): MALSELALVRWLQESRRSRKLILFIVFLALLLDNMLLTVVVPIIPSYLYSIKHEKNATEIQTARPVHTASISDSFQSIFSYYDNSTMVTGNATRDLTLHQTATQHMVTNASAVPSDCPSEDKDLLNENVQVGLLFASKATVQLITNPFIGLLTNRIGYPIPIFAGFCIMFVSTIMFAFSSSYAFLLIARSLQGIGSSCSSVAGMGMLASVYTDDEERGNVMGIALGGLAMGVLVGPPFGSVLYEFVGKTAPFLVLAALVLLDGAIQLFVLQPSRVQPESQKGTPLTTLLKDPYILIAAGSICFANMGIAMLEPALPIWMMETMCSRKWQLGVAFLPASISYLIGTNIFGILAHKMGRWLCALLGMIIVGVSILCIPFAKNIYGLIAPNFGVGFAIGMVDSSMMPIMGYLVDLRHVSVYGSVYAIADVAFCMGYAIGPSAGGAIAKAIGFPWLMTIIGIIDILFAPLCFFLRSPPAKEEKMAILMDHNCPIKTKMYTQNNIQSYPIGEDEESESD
Method in brief: (§1)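 Membranes from confluent HEK-293 cells stably expressing human VMAT2, prepared by osmotic shock and restored with Tris/K tartrate/MgSO4. About 50−75 μg protein per assay with [3H](+)-5b at 50−100 nM final. Incubated 60 min at 4 °C in the dark. Filtration, then beta counting.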

[5] = target: T2, Synaptic vesicular amine transporter; assay: Displacement of [3H]DHTB from human VMAT2 expressed in HEK293 cell membranes incubated for 90 mins by microbeta scintillation counting method
Method in brief: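 Tris buffer without ATP, 90 min at room temperature. Nonspecific binding defined with 2 μM DHTB. Filtermat filtration and microBeta counting. Test compounds 1 nM–10 μM.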

[6] = target: T2, Synaptic vesicular amine transporter; assay: Displacement of [3H]reserpine from human VMAT2 expressed in HEK293 cell membranes incubated for 60 mins by scintillation counting method
[7] = target: T2, Synaptic vesicular amine transporter; assay: Inhibition of human VMAT2 expressed in HEK293 cell membranes assessed as reduction in [3H[-5HT uptake pre-incubated for 10 mins before [3H[-5HT addition and measured after 6 mins; type: cell-based
Method in brief: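 Vesicular membranes from HEK-hVMAT2 cells: differential centrifugation, osmotic shock, then resuspension in uptake buffer (tartrate/Tris/KCl/MgSO4, ascorbate, tropolone, pargyline, pH 7.4, 2 mM MgATP). Drug preincubation 10 min at 30 °C. Stopped by filtration. Duplicate wells, IC50.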

[8] = target: Synaptic vesicular amine transporter (Mus musculus, UniProt Q8BRU6); assay: Inhibition of VMAT2 in C57Bl/6J mouse striatal membranes assessed as reduction in [3H[-5HT uptake pre-incubated for 10 mins before [3H[-5HT addition and measured after 8 mins; type: cell membranes, Striatum, Membrane
Chain of Synaptic vesicular amine transporter (Mus musculus, UniProt Q8BRU6) (Q8BRU6 whole entry): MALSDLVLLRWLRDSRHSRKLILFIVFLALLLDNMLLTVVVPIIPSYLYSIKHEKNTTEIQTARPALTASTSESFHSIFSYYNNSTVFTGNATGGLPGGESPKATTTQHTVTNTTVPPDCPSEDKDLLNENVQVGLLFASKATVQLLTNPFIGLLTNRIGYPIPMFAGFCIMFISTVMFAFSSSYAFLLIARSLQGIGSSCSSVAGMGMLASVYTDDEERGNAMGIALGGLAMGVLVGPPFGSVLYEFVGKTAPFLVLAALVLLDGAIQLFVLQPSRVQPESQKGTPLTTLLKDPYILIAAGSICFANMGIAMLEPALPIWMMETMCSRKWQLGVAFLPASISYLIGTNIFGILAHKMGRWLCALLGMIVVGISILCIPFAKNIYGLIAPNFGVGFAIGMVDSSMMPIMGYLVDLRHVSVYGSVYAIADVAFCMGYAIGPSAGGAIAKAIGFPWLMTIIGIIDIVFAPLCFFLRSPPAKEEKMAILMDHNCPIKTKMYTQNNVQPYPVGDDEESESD

[9] = target: T2, Synaptic vesicular amine transporter; assay: Binding affinity to human VMAT2 expressed in HEK293 cell membranes by scintillation counting method based saturation binding assay
Method in brief: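 Saturation binding on HEK-VMAT2 membranes, with duplicate points mixing labeled and unlabeled ligand. [3H](+)-5b: 5–600 nM, 60 min at 4 °C in the dark, buffer with 2 mM MgATP. 3−4 independent experiments.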

HEK293 [10] = assay: Cytotoxicity in HEK293 cells expressing human VMAT2 assessed as reduction in cell viability at 1 uM incubated for 24 hrs by MTT assay; type: cell-based; settings: hek293, 24 h
Method in brief: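 HEK-293 cells stably expressing human VMAT2, seeded at 5 × 10^4 cells/well in DMEM with 10% FetalClone, penicillin/streptomycin and G418. On day 2, compound in DMEM was added to triplicate wells, with 0.1% DMSO in all conditions, for 24 h. MTT reagent was then added for 2 h at 37 °C, followed by solvent. Absorbance read at 590 nm, normalized to control cells, and analyzed by one-way ANOVA with Dunnett's test.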

HEK293 [11] = assay: Cytotoxicity in HEK293 cells expressing human VMAT2 assessed as reduction in cell viability at 10 uM incubated for 24 hrs by MTT assay; type: cell-based; settings: hek293, 24 h
Method in brief: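 HEK-VMAT2 cells plated at 5 × 10^4 per well. Drugs added on day 2 to triplicate wells, all with 0.1% DMSO, for 24 h. MTT reagent then 2 h at 37 °C, solvent added, read at 590 nm. Values normalized to control cells. One-way ANOVA with post hoc test.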

[12] = target: T2, Synaptic vesicular amine transporter; assay: Binding affinity to human VMAT2 expressed in HEK293 cell membranes assessed as observed associate rate constant at 24 to 28 nM in presence of 2 mM Mg-ATP by scintillation counting method; settings: tested as the 3H-labelled form
Method in brief: (§2)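 Kinetics for the [3H](+)-5b site on HEK-293 membranes expressing human VMAT2, run with 2 mM Mg-ATP. Excess unlabeled ligand of the same kind was used. Association at a single radioligand concentration was fitted as one-phase exponential association to give kobs.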

[13] = target: T2, Synaptic vesicular amine transporter; assay: Binding affinity to human VMAT2 expressed in HEK293 cell membranes in presence of 2 mM Mg-ATP by scintillation counting method; settings: tested as the 3H-labelled form
Method in brief: as §1

[14] = target: T2, Synaptic vesicular amine transporter; assay: Binding affinity to human VMAT2 expressed in HEK293 cell membranes assessed as half life at 24 to 28 nM in presence of 2 mM Mg-ATP by scintillation counting method; settings: tested as the 3H-labelled form
Method in brief: as §2

Chain of 5-hydroxytryptamine receptor 2A (P28223 whole entry): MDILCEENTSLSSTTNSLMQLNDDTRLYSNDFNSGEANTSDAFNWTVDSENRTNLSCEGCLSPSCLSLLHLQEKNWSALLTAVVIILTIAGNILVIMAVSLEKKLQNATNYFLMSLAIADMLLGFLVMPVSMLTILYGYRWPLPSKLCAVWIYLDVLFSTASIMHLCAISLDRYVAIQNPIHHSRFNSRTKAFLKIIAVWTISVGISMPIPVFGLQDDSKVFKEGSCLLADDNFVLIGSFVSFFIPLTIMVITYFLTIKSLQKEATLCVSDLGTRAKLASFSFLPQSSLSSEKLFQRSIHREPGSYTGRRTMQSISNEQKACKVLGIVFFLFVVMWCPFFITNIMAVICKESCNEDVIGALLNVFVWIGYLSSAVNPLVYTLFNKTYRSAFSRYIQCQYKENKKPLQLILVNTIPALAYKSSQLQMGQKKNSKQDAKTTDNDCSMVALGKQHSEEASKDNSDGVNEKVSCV

Compound | pKi [1] | Activity [2] | pKi [3] | pKi [4] | pKi [5] | pKi [6] | pIC50 [7] | pIC50 [8] | Activity (HEK293 [11]) | other results
CCOC(=O)c1ccc([C@H]2CCN(CCn3c(=O)[nH]c4ccccc4c3=O)C[C@H]2C(=O)OCC)cc1 (racemic) | < 5.00 | inactive | < 5.00 | – | – | – | – | – | – | –
CCOC(=O)[C@@H]1CN(CCn2c(=O)[nH]c3ccccc3c2=O)CC[C@@H]1c1ccc(C(F)(F)F)cc1 (racemic) | < 5.00 | inactive | < 5.00 | 6.14 | < 5.00 | < 5.00 | 5.54 | – | – | –
COC(=O)[C@H]1[C@H]2C[C@@H]3c4[nH]c5cc(OC)ccc5c4CCN3C[C@H]2C[C@@H](OC(=O)c2cc(OC)c(OC)c(OC)c2)[C@@H]1OC [RESERPINE] | – | – | – | – | – | – | – | 8.75 | – | Bmax [9]: 0.942 pmol/mg; Activity (HEK293 [10]): Non-Toxic
CCOC(=O)[C@@H]1CN(CCn2c(=O)[nH]c3ccccc3c2=O)CC[C@@H]1c1ccc(-c2ccccc2)cc1 (racemic) | < 5.00 | inactive | < 5.00 | 5.42 | < 5.00 | < 5.00 | < 5.00 | – | – | –
CCOC(=O)[C@@H]1CN(CCn2c(=O)[nH]c3ccccc3c2=O)CC[C@@H]1c1cccc(C(F)(F)F)c1 (racemic) | < 5.00 | inactive | < 5.00 | 6.46 | < 5.00 | 6.00 | 6.90 | 7.89 | Non-Toxic | –
CCC1(O)CC2c3cc(OC)c(OC)cc3CCN2CC1CC(C)C (stereo not drawn) | < 5.00 | – | – | 5.71 | 7.19 | 7.08 | 6.81 | 7.30 | Non-Toxic | –
CCOC(=O)[C@@H]1CN(CCn2c(=O)[nH]c3ccccc3c2=O)CC[C@@H]1c1cccs1 (racemic) | < 5.03 | inactive | < 5.15 | 6.05 | 5.21 | 6.35 | 7.00 | 7.50 | Non-Toxic | –
CNC(C)Cc1ccccc1 (stereo not drawn) | 4.00 | – | – | 4.61 | 3.46 | 5.19 | 5.44 | 5.56 | Non-Toxic | –
CCOC(=O)[C@@H]1CN(CCn2c(=O)[nH]c3ccccc3c2=O)CC[C@@H]1c1ccc(N(C)C)cc1 (racemic) | < 5.00 | inactive | < 5.00 | 5.71 | < 5.00 | < 5.00 | 5.24 | – | – | –
CCOC(=O)[C@@H]1CN(CCn2c(=O)[nH]c3ccccc3c2=O)CC[C@@H]1c1cccc2c1OCCO2 (racemic) | < 5.00 | inactive | < 5.00 | – | – | – | – | – | – | –
CCOC(=O)C1CN(CCn2c(=O)[nH]c3ccccc3c2=O)CCC1c1ccc(F)cc1 (single isomer, unassigned; (-)) [listing 1 of 2 here] | – | – | 5.00 | – | – | – | – | 8.18 | – | pKi ([1]; hek293): < 5.00
CCOC(=O)[C@@H]1CN(CCn2c(=O)[nH]c3ccccc3c2=O)CC[C@@H]1c1ccc(C)cc1 (racemic) | < 5.00 | inactive | 5.14 | 6.34 | < 5.04 | < 5.00 | 5.57 | – | – | –
CCOC(=O)[C@H]1CN(CCn2c(=O)[nH]c3ccccc3c2=O)CC[C@H]1c1ccc(F)cc1 | – | – | – | – | – | – | – | – | – | K [12]: 0.051; fold change (FC) [13]: 15; Bmax ([9]; tested as the 3H-labelled form): 13.5 pmol/mg; T1/2 [14]: < 1 min
CN1[C@@H](CC(=O)c2ccccc2)CCC[C@H]1C[C@H](O)c1ccccc1 [LOBELINE] | 5.13 | – | – | 5.71 | < 5.00 | 5.74 | 5.38 | 6.42 | – | –
CCOC(=O)C1CN(CCn2c(=O)[nH]c3ccccc3c2=O)CCC1c1ccc(F)cc1 (single isomer, unassigned; (-)) [listing 2 of 2 here] | – | inactive | – | – | – | – | – | – | – | –
CCOC(=O)[C@@H]1CN(CCn2c(=O)[nH]c3ccccc3c2=O)CC[C@@H]1c1ccccc1 (racemic) | < 5.00 | inactive | 5.79 | 6.54 | < 5.11 | 7.15 | 7.71 | 8.04 | Non-Toxic | –
CCOC(=O)[C@@H]1CN(CCn2c(=O)[nH]c3ccccc3c2=O)CC[C@H]1c1ccc(F)cc1 (racemic) | 7.43 | inactive | < 5.03 | – | – | – | – | 7.61 | Non-Toxic | –
CCOC(=O)[C@@H]1CN(CCn2c(=O)[nH]c3ccccc3c2=O)CC[C@@H]1c1ccc(F)cc1 (racemic) | 5.62 | inactive | 5.38 | – | – | – | – | 8.46 | Non-Toxic | –
CCOC(=O)C1CN(CCn2c(=O)[nH]c3ccccc3c2=O)CCC1c1ccc(F)cc1 (single isomer, unassigned; (+)) | – | inactive | – | – | – | – | – | – | – | –
COc1cc2c(cc1OC)C1CC(O)C(CC(C)C)CN1CC2 (stereo not drawn) | 8.17 | – | – | – | – | – | – | 7.70 | Non-Toxic | Bmax [9]: 41.2 pmol/mg
O=C(c1ccc(F)cc1)C1CCN(CCn2c(=O)[nH]c3ccccc3c2=O)CC1 [KETANSERIN] | – | – | – | 5.92 | 7.11 | 6.45 | 6.74 | 7.00 | Non-Toxic | –

Reference: ChEMBL document CHEMBL4196220, “Synthesis and Discovery of Arylpiperidinylquinazolines: New Inhibitors of the Vesicular Monoamine Transporter” (J Med Chem, 2018)
